For test [1], the system named is Mus musculus. Put plainly: Inhibition of apomorphine-induced climbing following s.c. administration in mice. The format is functional. To be noted: sc. The gist of the method:
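Male Bom:NMRI mice, n=10 per group, received saline or drug sc 50 min before the trial and apomorphine 2 mg/kg sc 20 min before it. Each mouse was placed alone in a cylindrical wire cage, and climbing time over a 60-s trial was recorded automatically. ED50 and 95% confidence limits came from logistic nonlinear regression over 3-4 doses.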

Test [2] has as its system Mus musculus. Briefly: Tremor after subcutaneous administration in mice was determined. The test is classed as functional. To be noted: sc. A digest of the protocol: (§1)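 Mice received saline or drug sc. Side effects were scored 30 min after injection on a three-grade scale and expressed as percent of the maximum possible score. ED50 was obtained by graphic interpolation of the dose-response curve.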

For test [3], the system named is Rattus norvegicus. Briefly: Conditioned avoidance responding in rat after subcutaneous administration (1 mg/kg); expressed as avoidance response/response failure. The format is functional. The gist of the method:
(§2)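 Single-dose screen in rats, given sc at the dose listed in each line. Each session typically ran 50 trials. Percent avoidance responses and percent response failures were recorded.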

Test [4] relates to Rattus norvegicus. Put plainly: Inhibition of conditioned avoidance response in rat following s.c. administration. The test is classed as functional. The note with it: sc. A digest of the protocol: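 Rats were tested sc over a full dose range in the conditioned avoidance model, six rats per point, up to 50 trials per session. ED50 is the dose giving 50% of the drug's maximal effect on avoidance responding.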

Test [5] deals with Mus musculus. Put plainly: Salivation after subcutaneous administration in mice. To be noted: sc. The test is classed as functional. A digest of the protocol:
as §1

A short description of test [6]: In vitro inhibition of [3H]Oxo-Mas binding to M2 and M4 receptors in rat brain homogenate.
Test [7] relates to Rattus norvegicus. Briefly: Conditioned avoidance responding in rat after subcutaneous administration (3 mg/kg); expressed as avoidance response/response failure. The format is functional. The gist of the method: as §2
The subject of test [8] is Rattus norvegicus. Put plainly: Conditioned avoidance responding in rat after subcutaneous administration (0.3 mg/kg); expressed as avoidance response/response failure; 16/1. The format is functional, organism-based. The gist of the method:
as §2

Test [9] concerns Rattus norvegicus. Put plainly: Conditioned avoidance responding in rat after subcutaneous administration (0.3 mg/kg); expressed as avoidance response/response failure; 9/55. The test is classed as functional, organism-based.
In test [10] the test system is Rattus norvegicus. Put plainly: Conditioned avoidance responding in rat after subcutaneous administration (3 mg/kg); expressed as avoidance response/response failure; 48/20. The test is classed as functional, organism-based. The gist of the method: as §2
Test [11] deals with Rattus norvegicus. Briefly: Conditioned avoidance responding in rat after subcutaneous administration (0.3 mg/kg); expressed as avoidance response/response failure; 3/41. The test is classed as functional, organism-based.
In test [12] the test system is Rattus norvegicus. Briefly: Conditioned avoidance responding in rat after subcutaneous administration (1 mg/kg); expressed as avoidance response/response failure; 18/21. The test is classed as functional, organism-based.
For test [13], the system named is Rattus norvegicus. Put plainly: Conditioned avoidance responding in rat after subcutaneous administration (0.3 mg/kg); expressed as avoidance response/response failure; 29/19. The format is functional, organism-based.
Test [14] deals with Rattus norvegicus. Put plainly: Conditioned avoidance responding in rat after subcutaneous administration (0.3 mg/kg); expressed as avoidance response/response failure; 24/63. The test is classed as functional, organism-based. A digest of the protocol:
as §2

Test [15] in a line: In vitro inhibition of [3H]Oxo-Mas binding to M2 and M4 receptors in rat brain homogenate. The source holds these as a separate data set.

The source made the active and inactive calls. The rule behind the calls is not given here.

As to `CCCCSc1nsnc1[C@@H]1CN2CCC[C@H]1C2`, the ED50 with Mus musculus [1] is 0.026 mg/kg; in the test with Mus musculus [2], greater than 3 mg/kg; in the test on Rattus norvegicus [4], 0.018 mg/kg; in the test with Mus musculus [5], greater than 3 mg/kg. In the test with Rattus norvegicus [3], this compound returned an Activity of 8%. The IC50 in test [6] came to 0.53 nM.
Regarding `CCCSc1nsnc1[C@H]1CN2CCC[C@@H]1C2`, the ED50 with Mus musculus [1] was 0.021 mg/kg; with Mus musculus [2], 2.2 mg/kg; in the test with Rattus norvegicus [4], 0.013 mg/kg; in the test on Mus musculus [5], greater than 3 mg/kg. In the test on Rattus norvegicus [7], this compound returned an Activity of 31%. The same compound registered an IC50 in [6] of 0.64 nM.
`CCCCSc1nsnc1C1CN2CC[C@H]1C2` (some centres not stated): the Activity in the test on Rattus norvegicus [7] was 0%. Moreover, the ED50 with Rattus norvegicus [4] is less than 1 mg/kg. Further, the IC50 in test [6] came out at 1.3 nM.
As for `CCCCSc1nsnc1[C@H]1CN2CCC[C@@H]1C2`, the ED50 was 0.012 mg/kg in the test on Mus musculus [1], greater than 0.3 mg/kg with Mus musculus [2], 0.017 mg/kg in the test with Rattus norvegicus [4] and greater than 0.3 mg/kg in the test with Mus musculus [5]. The outcome in the test on Rattus norvegicus [8] was Active. Moreover, the IC50 in test [6] worked out at 0.5 nM.
`CCCCSc1nsnc1[C@@H]1CN2CCC[C@@H]1C2`: in the test with Rattus norvegicus [7], the Activity worked out at 86%. In the test with Rattus norvegicus [4], this compound gave an ED50 greater than 3 mg/kg. The IC50 in test [6] came to 9.9 nM.
Regarding `CCCSc1nsnc1C1CN2CCC[C@H]1C2` (some centres not stated), the ED50 in the test with Mus musculus [1] and with Rattus norvegicus [4] was 0.056 mg/kg each time. The same compound yielded an Activity in the test with Rattus norvegicus [3] of 41%. Besides, in [6], the IC50 worked out at 1.4 nM.
In the case of `O=C(CCCN1CCC(O)(c2ccc(Cl)cc2)CC1)c1ccc(F)cc1` [HALOPERIDOL], the ED50 with Mus musculus [1] came out at 0.08 mg/kg; in the test on Rattus norvegicus [4], 0.11 mg/kg. Also, in the test with Rattus norvegicus [9], the result was inactive.
`CCCCSc1nsnc1C1CN2CC[C@@H]1C2` (some centres not stated) registered an Activity in the test on Rattus norvegicus [7] of 100%. For the same compound, in the test with Rattus norvegicus [4], the ED50 is greater than 1 mg/kg. The IC50 in test [6] was found to be 4.2 nM.
Regarding `CSc1nsnc1C1CN2CCC[C@H]1C2` (some centres not stated), the ED50 in the test with Mus musculus [1] is 0.2 mg/kg; in the test on Rattus norvegicus [4] it was 0.14 mg/kg. Moreover, in test [6], the IC50 amounted to 2.9 nM.
Turning to `CCCCSc1nsnc1C1CN2CCC1CC2` (configuration not stated) [VEDACLIDINE], the Activity in the test on Rattus norvegicus [7] turned out to be 18%. Moreover, the 50% effect level in the test on Rattus norvegicus [4] (ED50) was put at a dose of 0.1 mg/kg. Also, the IC50 in [6] is 2.2 nM.
Regarding `CCCCSc1nsnc1[C@H]1CN2CCC[C@H]1C2`, the ED50 in the test with Mus musculus [1] was greater than 1 mg/kg; with Mus musculus [2], greater than 1 mg/kg; in the test with Rattus norvegicus [4] it was greater than 3 mg/kg; in the test on Mus musculus [5], greater than 1 mg/kg. Also, in the test with Rattus norvegicus [10], the Activity result was “Weak activity”. In test [6], this compound displayed an IC50 of 2.3 nM.
Take `CCCSc1nsnc1[C@H]1CN2CCC[C@H]1C2`: the ED50 in the test with Mus musculus [1] was 2.21 mg/kg; in the test with Mus musculus [2] it was greater than 30 mg/kg; with Rattus norvegicus [4], greater than 3 mg/kg; with Mus musculus [5], greater than 30 mg/kg. In the test on Rattus norvegicus [7], this compound yielded an Activity of 86%. The same compound gave an IC50 in test [6] of 3.6 nM.
Turning to `CCCCCSc1nsnc1C1CN2CCC[C@H]1C2` (some centres not stated), the results for the ED50 in the test on Mus musculus [1] and in the test with Rattus norvegicus [4] were 0.054 mg/kg and 0.065 mg/kg, respectively. The result with Rattus norvegicus [11] was inactive. In test [6], this compound registered an IC50 of 2.5 nM.
Take `CCCCSc1nsnc1C1CN2CCC[C@H]1C2` (some centres not stated): the ED50 in the test with Mus musculus [1] was 0.045 mg/kg; with Rattus norvegicus [4], 0.007 mg/kg. In addition, in the test on Rattus norvegicus [3], the Activity is on record as 32%. The IC50 in test [6] was determined as 0.47 nM.
As for `CC[C@@H]1C(=O)OC[C@@H]1Cc1cncn1C` [PILOCARPINE], the ED50 with Mus musculus [1] is 3.87 mg/kg; in the test on Mus musculus [2], greater than 10 mg/kg; in the test with Rattus norvegicus [4], 4.5 mg/kg; in the test on Mus musculus [5], 4 mg/kg. Also, in the test on Rattus norvegicus [12], the Activity result is “Weak activity”. Moreover, the IC50 in [6] was found to be 67 nM.
For `CCCCCCSc1nsnc1C1CN2CCC[C@H]1C2` (some centres not stated), the ED50 with Mus musculus [1] worked out at 0.06 mg/kg; in the test on Rattus norvegicus [4], 0.1 mg/kg. In addition, the Activity result with Rattus norvegicus [13] is “Weak activity”. The IC50 in test [6] came to 3.3 nM.
In the case of `O=C1CCCN1CC#CCN1CCCC1` [OXOTREMORINE], the ED50 in the test on Mus musculus [1] is 0.09 mg/kg; with Mus musculus [2], 0.24 mg/kg; with Rattus norvegicus [4] it was 0.3 mg/kg; in the test on Mus musculus [5], 0.2 mg/kg. In the test with Rattus norvegicus [14], the outcome was inactive. This compound had an IC50 in [6] of 5 nM.
For `CCCSc1nsnc1[C@@H]1CN2CCC[C@@H]1C2`, the ED50 in the test with Mus musculus [1] was 2.2 mg/kg; with Mus musculus [2], greater than 30 mg/kg; in the test with Rattus norvegicus [4] it was greater than 3 mg/kg; with Mus musculus [5], greater than 30 mg/kg. Further, the Activity with Rattus norvegicus [7] is given as 51%. Further, the IC50 in test [6] was 13.3 nM.
`CCCCSc1nsnc1C1CN2CCC[C@@H]1C2` (some centres not stated) displayed an Activity with Rattus norvegicus [7] of 97%. Moreover, in the test on Rattus norvegicus [4], the ED50 was greater than 3 mg/kg. Also, the IC50 in test [6] is 6.1 nM.
On to `CCCSc1nsnc1[C@@H]1CN2CCC[C@H]1C2`, for which the ED50 in the test on Mus musculus [1] was 0.17 mg/kg; in the test with Mus musculus [2] it was 1.3 mg/kg; in the test with Rattus norvegicus [4] it was 0.03 mg/kg; in the test with Mus musculus [5] it was greater than 3 mg/kg. Further, the Activity in the test with Rattus norvegicus [7] was 39%. Further, the IC50 in [6] turned out to be 0.65 nM.
Compound `CCCCSc1nsnc1C1=CCCN(C)C1` had an Activity in the test on Rattus norvegicus [7] of 57%. Further, it took a dose of 2.8 mg/kg to reach the 50% effect level in the test with Rattus norvegicus [4] (ED50). The compound further came in with an IC50 in test [15] of 1.3 nM.
In the case of `CCSc1nsnc1C1CN2CCC[C@H]1C2` (some centres not stated), the ED50 in the test with Mus musculus [1] is 0.047 mg/kg; in the test with Rattus norvegicus [4], 0.045 mg/kg. The compound also displayed an IC50 in test [6] of 1.3 nM.

What is called ED50 is the dose that gives a 50% effect, or the effect in half of the subjects. The IC50 is the concentration that inhibits the measured activity by half. The low end stands for greater potency in that assay, the high end for weaker potency in that assay.

Values taken from ChEMBL document CHEMBL1131590, “Muscarinic agonists with antipsychotic-like activity: structure-activity relationships of 1,2,5-thiadiazole analogues with functional dopamine antagonist activity” (J Med Chem, 1998).
